This is an account of results in ChEMBL document CHEMBL1155794, “Novel N1-substituted 1,3-dihydro-2H-benzimidazol-2-ones as potent non-nucleoside reverse transcriptase inhibitors” (Bioorg Med Chem, 2008).

The nature of series [1]: Selectivity index, ratio of CC50 for human MT4 cells to EC50 for HIV1 3B. In kind it is toxicity, cell-based. Conditions: read-out: Ratio CC50/EC50.
A short description of series [2]: Cytotoxicity against human MT4 cells. In kind it is cell-based. The gist of the method:
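MT-4 cell viability measured after exposure to compound dilutions; CC50 taken as concentration lowering viability by 50%.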

Series [3] concerns Human immunodeficiency virus 1. Nature of the series: Antiviral activity against HIV1 3B in human MT4 cells assessed as virus-induced cytopathogenicity after 5 days. In kind it is functional, organism-based. Conditions: Human immunodeficiency virus 1, 3B, MT4, 120 h. The gist of the method:
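MT-4 cells infected and treated with serial dilutions, incubated at 37 °C for 5 days; viable cell count determined; EC50 = concentration reducing virus-induced cytopathicity by 50%.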
Background: Cytopathic effects are the visible damage that an infection or toxin causes in cultured cells.

Series [4] concerns the target Human immunodeficiency virus type 1 reverse transcriptase (Human immunodeficiency virus 1, UniProt Q72547). Description: Inhibition of HIV1 reverse transcriptase RNA-dependent DNA polymerase activity assessed as incorporation of radioactive dTTP into poly(rA)/oligo(DT).

Structures are written as SMILES.

Broadly, the CC50 is the concentration giving 50% cytotoxicity. A low value points to harm at low concentration. A word on the EC50: it is the concentration at which the effect is half-maximal. As usually defined, the IC50 is the concentration that gives 50% inhibition. Turning to `Cc1cc(C)cc(S(=O)(=O)n2c(=O)[nH]c3ccc(C)cc32)c1`, in series [1], the selectivity ratio is more than 48900. In series [2], this molecule returned a CC50 of more than 308000 nM. In addition, the EC50 in series [3] amounted to 6.3 nM. The IC50 in series [4] turned out to be 100 nM.

For the molecule `Cc1cc(C)cc(S(=O)(=O)n2c(=O)[nH]c3cc(F)c(Cl)cc32)c1`, in series [1], the selectivity ratio was 310. In series [2], the CC50 was determined as 140000 nM. The EC50 in series [3] was 450 nM. Besides, the IC50 in series [4] is 158 nM.

Regarding `O=c1[nH]c2cc(F)c(Cl)cc2n1Cc1cc(F)cc(F)c1`, in series [2], the CC50 was more than 400000 nM. Also, the half-maximal effective concentration (EC50) in series [3] was more than 33900 nM. The IC50 in series [4] is 3 nM.

`CC(=O)n1c(=O)n(Cc2cc(F)cc(F)c2)c2cc(Cl)ccc21`: in series [1], the selectivity ratio is 24. The CC50 in series [2] is 40400 nM. In series [3], the EC50 was determined as 1660 nM. Moreover, in series [4], the IC50 was 38500 nM.

`O=c1[nH]c2ccc(Cl)cc2n1S(=O)(=O)c1cc(F)cc(F)c1`: the selectivity ratio in series [1] was determined as 2930. Besides, the midpoint of cytotoxicity in series [2], the CC50, lay at 202000 nM. Also, the half-maximal effective concentration (EC50) in series [3] is 69 nM. Besides, the half-inhibitory concentration (IC50) in series [4] was found to be 100 nM.

Take `O=C1Nc2ccc(Cl)cc2[C@@](C#CC2CC2)(C(F)(F)F)O1` [EFAVIRENZ]: the CC50 in series [2] is more than 6000 nM.

Consider `O=c1[nH]c2ccc(Cl)cc2n1S(=O)(=O)c1c(F)cccc1F`, for which the selectivity ratio in series [1] was found to be 124. The molecule further returned a CC50 in series [2] of 194000 nM. Besides, in series [3], the EC50 worked out at 1570 nM. In addition, in series [4], the 50% inhibitory concentration (IC50) was 30000 nM.

Take `Cc1cc(C)cc(Cn2c(=O)[nH]c3ccc(C(F)(F)F)cc32)c1`: the selectivity ratio in series [1] was 88. The CC50 in series [2] stood at 37400 nM. For the same molecule, the 50% effective concentration (EC50) in series [3] amounted to 425 nM. Also, the IC50 in series [4] was determined as 280 nM.

Regarding `O=c1[nH]c2cc(F)c(Cl)cc2n1Cc1c(F)cccc1F`, the selectivity ratio in series [1] was 9. The same molecule displayed a CC50 in series [2] of 267000 nM. In addition, in series [3], the EC50 stood at 29000 nM. For the same molecule, the IC50 in series [4] turned out to be 140 nM.

Consider `O=c1[nH]c2ccc(Cl)cc2n1Cc1cc(F)cc(F)c1`, for which the selectivity ratio in series [1] is more than 1470. In series [2], the CC50 was more than 424000 nM. In series [3], the EC50 is 289 nM. The IC50 in series [4] stood at 100 nM.

As to `O=c1[nH]c2ccc(C(F)(F)F)cc2n1Cc1c(F)cccc1F`, the selectivity ratio in series [1] is more than 77. This molecule returned a CC50 in series [2] of more than 424000 nM. For the same molecule, the EC50 in series [3] was found to be 5500 nM. In addition, in series [4], the IC50 is 17 nM.

With `CC(=O)n1c(=O)n(Cc2c(F)cccc2F)c2cc(Cl)ccc21`, in series [1], the selectivity ratio worked out at 190. Further, the midpoint of cytotoxicity in series [2], the CC50, lay at 102000 nM. Moreover, the EC50 in series [3] was 534 nM. In addition, the concentration for half-maximal inhibition (IC50) in series [4] is more than 100000 nM.

Regarding `Cc1ccnc2c1NC(=O)c1cccnc1N2C1CC1` [NEVIRAPINE], the cytotoxic concentration (CC50) in series [2] was more than 15000 nM.

On to `Cc1ccc2[nH]c(=O)n(Cc3cc(F)cc(F)c3)c2c1`, for which the selectivity ratio in series [1] was less than 1. In series [2], this molecule showed a CC50 of 73000 nM. Besides, the EC50 in series [3] is more than 73000 nM. In addition, in series [4], the IC50 is more than 400000 nM.

Turning to `Fc1cccc(F)c1Cn1c(=S)[nH]c2ccc(Cl)cc21`, the selectivity ratio in series [1] worked out at 8. The midpoint of cytotoxicity in series [2], the CC50, lay at 5950 nM. Moreover, the concentration giving a half-maximal response (EC50) in series [3] is 740 nM.

As to `Cc1ccc2[nH]c(=O)n(Cc3c(F)cccc3F)c2c1`, the selectivity ratio in series [1] stood at 13. This molecule also came in with a CC50 in series [2] of 236000 nM. For the same molecule, the EC50 in series [3] was 18600 nM. In addition, in series [4], the IC50 was more than 100000 nM.

For the molecule `Cc1cc(C)cc(Cn2c(=O)[nH]c3ccc(C)cc32)c1`, in series [1], the selectivity ratio is 11. The molecule also registered a CC50 in series [2] of 856 nM. In series [3], the EC50 stood at 75 nM. Besides, the IC50 in series [4] was determined as 76900 nM.

Turning to `Cc1cc(C)cc(Cn2c(=S)[nH]c3ccc(Cl)cc32)c1`, the selectivity ratio in series [1] worked out at 4. In series [2], this molecule showed a half-maximal cytotoxic concentration (CC50) of 305 nM. For the same molecule, the concentration giving a half-maximal response (EC50) in series [3] was determined as 76 nM. The half-inhibitory concentration (IC50) in series [4] came out at 46 nM.

As to `Cc1cc(C)cc(Cn2c(=O)[nH]c3cc(F)c(Cl)cc32)c1`, the selectivity ratio in series [1] was more than 438. The same molecule gave a half-maximal cytotoxic concentration (CC50) in series [2] of more than 410000 nM. In addition, in series [3], the EC50 is 938 nM. Moreover, the IC50 in series [4] is more than 100000 nM.

For `CC(=O)n1c(=O)n(Cc2cc(C)cc(C)c2)c2cc(Cl)ccc21`, the selectivity ratio in series [1] was 614. In addition, in series [2], the midpoint of cytotoxicity, the CC50, lay at 7180 nM. Also, the EC50 in series [3] was found to be 11.7 nM. For the same molecule, in series [4], the 50% inhibitory concentration (IC50) is more than 100000 nM.

For the molecule `O=c1[nH]c2ccc(Cl)cc2n1Cc1c(F)cccc1F`, the selectivity ratio in series [1] is more than 1890. In addition, the 50% cytotoxic concentration (CC50) in series [2] is more than 424000 nM.

With `Fc1cc(F)cc(Cn2c(=S)[nH]c3ccc(Cl)cc32)c1`, the selectivity ratio in series [1] was 2. In series [2], this molecule registered a CC50 of 1200 nM. In addition, the EC50 in series [3] was more than 737 nM. The IC50 in series [4] was determined as 160 nM.

With `Cc1ccc2[nH]c(=O)n(S(=O)(=O)c3c(F)cccc3F)c2c1`, the selectivity ratio in series [1] was determined as 11. Half-maximal cytotoxicity in series [2] (CC50) was put at 2220 nM. In addition, the EC50 in series [3] worked out at 195 nM. Further, in series [4], the IC50 was found to be 1300 nM.

As to `Cc1ccc2[nH]c(=O)n(S(=O)(=O)c3cc(F)cc(F)c3)c2c1`, the selectivity ratio in series [1] was 360. In addition, the CC50 in series [2] is 23400 nM. Also, the EC50 in series [3] was determined as 65 nM. For the same molecule, the IC50 in series [4] came to 200 nM.

With `Cc1cc(C)cc(Cn2c(=O)[nH]c3ccc(Cl)cc32)c1`, the selectivity ratio in series [1] was found to be 281.

`Cc1cc(C)cc(S(=O)(=O)n2c(=O)[nH]c3ccc(Cl)cc32)c1`: the selectivity ratio in series [1] is 17800.
